Screens (PubChem)
MrgX1 PAM = allosterically activates human MrgX1 receptor signaling; 0.63% of 310,000 active; Q96LB2; AID 588675; B-score at 10 µM; MrgX1-HEK293, Fluo-4 calcium flux, FDSS; hits give high values;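 active means plate-corrected calcium response at least 3 library SD above typical, normal starting fluorescence, not activating the receptor alone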;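 further: compound read alongside a low EC10 to EC30 dose of BAM8-22 agonist; peak minus trough fluorescence over baseline measured at the second addition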
Target sequence (Q96LB2 whole entry, looked up): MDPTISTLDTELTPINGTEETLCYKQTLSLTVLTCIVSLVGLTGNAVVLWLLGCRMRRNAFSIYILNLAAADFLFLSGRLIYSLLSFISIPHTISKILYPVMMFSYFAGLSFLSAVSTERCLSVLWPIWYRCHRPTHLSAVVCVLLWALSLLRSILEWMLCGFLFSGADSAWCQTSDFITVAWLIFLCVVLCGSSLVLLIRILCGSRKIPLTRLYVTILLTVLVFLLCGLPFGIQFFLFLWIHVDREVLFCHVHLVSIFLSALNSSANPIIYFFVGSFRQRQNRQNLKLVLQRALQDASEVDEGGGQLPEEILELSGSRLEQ
PHOSPHO1 block = PHOSPHO1 (human) inhibition. Q8TCT1. recombinant PHOSPHO1, absorbance phosphatase assay. inhibition, % at 13.3 µM. 1.1% of 290,000 active. AID 1565; in the data active means inhibition above about 60%
Target sequence (Q8TCT1 whole entry, looked up): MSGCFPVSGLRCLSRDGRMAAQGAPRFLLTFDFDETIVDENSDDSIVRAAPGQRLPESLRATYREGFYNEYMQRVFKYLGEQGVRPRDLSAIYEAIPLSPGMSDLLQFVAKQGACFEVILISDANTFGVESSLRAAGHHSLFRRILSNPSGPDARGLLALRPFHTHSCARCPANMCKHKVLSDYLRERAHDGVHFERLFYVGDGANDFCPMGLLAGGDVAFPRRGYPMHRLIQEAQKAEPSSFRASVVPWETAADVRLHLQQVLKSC
RGS4 act = potentiators or activators of RGS4 | 0.92% of 310,000 active | B-score at 10 µM | AID 463111 | HEK293 M3R/inducible RGS4, carbachol calcium flux Fluo4; hits give low values;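 active means B-score of the integrated calcium signal more than 4 SD below the library mean, with starting fluorescence not abnormally high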;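 further: negative B-score means reduced calcium response which marks RGS4 activation or potentiation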
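Detection: kinetic calcium fluorescence imaging with Fluo4-AM dye, 2 µM / Material: HEK293 cells with stable M3R and inducible RGS4 / Schedule: recording 10 s baseline at 1 Hz, 100 s post-agonist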
MrgX1 agonist = human MrgX1 receptor agonism, primary screen. Q96LB2. MrgX1-HEK293 cells, Fluo-4 calcium fluorescence, agonist mode; hits give high values. B-score at 10 µM. 0.44% of 310,000 active;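 active means calcium response B-score plate-corrected fluorescence ratio at least 3 library SD, with starting fluorescence B-score inside 5 SD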
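Material: HEK293 cells stably expressing human MrgX1 receptor | Quantity: 15,000 cells per well | Times: Cells plated overnight, dye loaded 0.5 h 37 °C, 0.5 h room temperature | Measured by: Kinetic Fluo-4 NW fluorescence of intracellular calcium | Control set: Positive and negative controls per plate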
RGS4 block = inhibitors of human RGS4; AID 463165; 0.45% of 310,000 active; B-score at 10 µM; HEK293 M3R/RGS4 inducible, Fluo-4 calcium flux; hits give high values; triggered by carbachol at its EC20;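 active means B-score, a plate-corrected calcium signal, over three deviations above library mean, with baseline fluorescence within five deviations of library mean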;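 further: RGS4 expression induced by doxycycline in cells with stable M3 receptor; B-score is computed from the integrated fluorescence ratio over baseline after carbachol; higher B-score means a larger calcium signal and so more RGS4 inhibition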
MrgX1 antagonist = antagonists of human MrgX1 receptor; Q96LB2; MRGX1-HEK293 calcium flux, Fluo-4, BAM8-22 antagonism; hits give low values; B-score at 10 µM; 1.3% of 310,000 active;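 active means calcium-response B-score plate-corrected more than 3 library SD below zero, starting fluorescence within 5 deviations, no agonist response on first addition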;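 further: peak minus trough fluorescence over baseline after final BAM8-22 challenge near maximal dose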
Of the large screens only hits and unclear results are named; the others gave an inactive call. Shown are actives, neighbours in structure and some others; about 4.5% of the full set was active somewhere.

CCN(CC)S(=O)(=O)c1ccc(C2=NOC3(C2)N(C)c2ccccc2C3(C)C)cc1 (stereo not drawn)	RGS4 act -8.4
N#Cc1ccc(N=c2ssnc2Cl)cc1	MrgX1 agonist 30.5
C=C[C@@]1(C)CC(=O)[C@]2(O)[C@@]3(C)[C@@H](O)CCC(C)(C)[C@@H]3[C@H](O)[C@H](OC(C)=O)[C@@]2(C)O1	MrgX1 PAM 10 (no result: PHOSPHO1 block)
CC1=CN2C(=N)/C(=C/c3ccc(C)o3)C(=O)N=C2S1	MrgX1 PAM 15.3
Cc1cc(C)c(C(=O)Nc2ccc(Br)c(C(F)(F)F)c2)c(C)c1	none
O=C(CSc1nc2[nH]ncc2c(=O)[nH]1)Nc1ccccc1	none
CCC(=O)Nc1ccc(N/C(N)=N/c2nc(C)cc(C)n2)cc1	none
O=[N+]([O-])c1ccc(N/N=C/c2sc(N3CCOCC3)nc2-c2ccccc2)c(S(=O)(=O)Nc2ccc(Cl)cc2)c1	RGS4 act -7.5 (no result: MrgX1 PAM, MrgX1 agonist, MrgX1 antagonist)
Cc1ccc(C(=O)Nc2ncc([N+](=O)[O-])s2)cc1	MrgX1 antagonist -4.54
C=CCNC(=S)NNC(=O)c1cccn(Cc2ccc(Cl)c(Cl)c2)c1=O	PHOSPHO1 block 78
Clc1ccc(N=c2ssnc2Cl)cc1	PHOSPHO1 block 89.0
O=C(COc1ccc2oc(-c3ccccc3)cc(=O)c2c1)Nc1ccccc1	none
O=c1[nH]c(SCc2ccccc2)nc2[nH]ncc12	PHOSPHO1 block 64
CC(=O)Nc1ccccc1C(=O)C(=O)Nc1ccc(C)c(C)c1	none
COc1ccc2ccccc2c1C1CC(=O)N2CN(Cc3ccco3)CSC2=C1C#N (stereo not drawn)	PHOSPHO1 block 72
CCc1nnc(NS(=O)(=O)c2ccc(NC(=S)NC(=O)/C=C/c3ccc(C(C)C)cc3)cc2)s1	RGS4 act -9.7
COc1cc(/C=C2\N=C3CCCCCN3C2=O)ccc1O	PHOSPHO1 block 67
NCC(O)(c1ccc(Cl)cc1)c1ccc(Cl)cc1	MrgX1 agonist 37.1
CC(C)c1ccc(CN2C(=O)NC3(CCCCCC3)C2=O)cc1	none
COc1ccc(C=O)cc1OS(=O)(=O)c1ccc(NC(C)=O)cc1	none
CCn1c(Cn2nnc(-c3ccccc3)n2)nnc1SCC(=O)Nc1ccc(N(C)C)cc1	PHOSPHO1 block 78.4
Cc1c(NC(=O)C(C)OC(=O)c2cc(Cl)ccc2O)c(=O)n(-c2ccccc2)n1C (stereo not drawn)	none
O=C(COC(=O)Cc1ccc(Cl)cc1)Nc1ccc2[nH]c(=O)[nH]c2c1	none (no result: PHOSPHO1 block)
COC(=O)C1=NN(c2ccccc2)C2(S1)SC(C(C)=O)=C(C)N2c1ccccc1 (stereo not drawn)	none
CC(C)NS(=O)(=O)c1ccc(OCC(=O)Nc2ccc(F)cc2F)cc1	none
Nn1c(SCC(=O)NCCN2C(=O)CSC2=O)nnc1-c1ccc(OC(F)F)cc1	none (no result: PHOSPHO1 block)
O=C(NCc1ccccc1Cl)c1ccc(Cn2cc(C(F)(F)F)ccc2=O)cc1	PHOSPHO1 block 65
CCOC(=O)C1CCCN(C(=O)c2cnn3c(C(F)(F)F)cc(-c4ccccc4)nc23)C1 (stereo not drawn)	none
O=c1c2cc3c(=O)n(-c4ccccc4O)c(=O)c3cc2c(=O)n1-c1ccccc1O	none
O=C1CC(c2ccccc2)CC(O)=C1C=NCc1ccncc1 (stereo not drawn)	MrgX1 antagonist -6.4
CCOc1cc(CNCc2cccnc2)ccc1OCC(=O)NC(C)(C)C	PHOSPHO1 block 73
Cc1ccc(C)c(C(=O)N(C)CC(=O)Nc2ccccc2C(F)(F)F)c1	none
CC(C)(C)N1C(=O)c2ccccc2NC(=O)N1Cc1ccccc1	none
Cc1ccc(-c2nnn(CC(=O)NC3CCCc4ccccc43)n2)cc1 (stereo not drawn)	PHOSPHO1 block 62
COc1cccc(N2CCN(Cc3nc4scc(-c5ccccc5)c4c(=O)[nH]3)CC2)c1	none
Cc1nc2ccccc2c2oc(C(=O)N3CCN(c4ccc([N+](=O)[O-])cc4)CC3)cc12	MrgX1 PAM 6.65
O=C(O)CCSc1ccccn1	none
N#Cc1c2c(c(=S)n(-c3ccccc3)c1N)CCCC2	PHOSPHO1 block 61
COc1ccc(CCNS(=O)(=O)c2cnc(Cl)c(Br)c2)cc1OC	none
NCCS	none
CCN(CC)C(=O)c1sc2nc(N3CCOCC3)c3c(c2c1N)CCCC3	PHOSPHO1 block 80
CCc1ccc(OCC(=O)NNC(=O)c2nn(CC)c(=O)c3ccccc23)cc1	MrgX1 PAM 9.58
O=C(Cn1ncc2c3ccccc3n(Cc3ccccc3)c2c1=O)NCCCN1CCCC1=O	MrgX1 antagonist -8.1
CCOC(CCNC(=O)c1cn(CC(C)C)c(=O)c2c1c1ccccc1n2C)OCC	none
COc1ccc(NC(=O)NCc2ccccn2)c(OC)c1	none
COc1cc(/C=C2/CC/C(=C/c3ccc(O)c(OC)c3)C2=O)ccc1O	MrgX1 agonist 58
Cc1cc(NC(=O)CCC(=O)N(Cc2ccco2)C2(C(=O)NC3CCCCC3)CCCC(C)C2)no1 (stereo not drawn)	none
CCc1nc(CN(C)C(=O)C2CCC(=O)N(CCc3cccc(F)c3)C2)no1 (stereo not drawn)	none
CCCCNC(=S)N(C)/N=C/c1sc(N2CCCCC2)nc1-c1cccs1	MrgX1 antagonist -8.71
CCSc1nnc(NC(NC(C)=O)(C(F)(F)F)C(F)(F)F)s1	none
C=CCc1cccc2cc(C(=O)Nc3ccc(F)cc3)c(=O)oc12	none
Cc1ccc(C(=O)C(c2ccccc2)N2Cc3ccccc3C2=N)cc1 (stereo not drawn)	RGS4 act -8.1
COCCCNC(=O)CCc1c(C)nc2c(c(C)nn2-c2ccccc2)c1C	none
N#CCCN1CCN(C(=S)c2ccc(-c3ccc(Cl)c(Cl)c3)o2)CC1	PHOSPHO1 block 67
O=c1oc2ccccc2cc1-c1cn2cccnc2n1	none
CC(C)NC(=O)CN(C(=O)CCC(=O)Nc1nccs1)c1ccc2c(c1)OCO2	none
O=C(CN1CCOCC1)N/N=C/c1ccccc1	PHOSPHO1 block 60
Cc1cc(C(=O)CSc2nnc(-c3ccco3)o2)c(C)n1CC1COc2ccccc2O1 (stereo not drawn)	PHOSPHO1 block 91 (no result: MrgX1 PAM, MrgX1 agonist, MrgX1 antagonist)
O=C(COc1ccc(Br)cc1)N(Cc1ccco1)C1CCS(=O)(=O)C1 (stereo not drawn)	none
Nc1c(S(=O)(=O)c2cccc(Cl)c2)c2nc3ccccc3nc2n1/N=C/c1ccc(O)c(O)c1	RGS4 block 16
CCn1c(SCC(=O)Nc2ccc3c(c2)OCO3)nc2c1c(=O)n(C)c(=O)n2C	none
Cc1ccc(-n2nc(C)c3c(C)c(CCC(=O)Nc4ccc(CN5CCCC5)cc4)c(C)nc32)cc1	RGS4 act -7.1
COc1ccc(-n2c(O)c(/C=N/Nc3nc(C)cc(C)n3)c3ccccc3c2=O)cc1OC	none
